Measurements taken from ChEMBL document CHEMBL4118097, “Selective Inhibitors of Dual Leucine Zipper Kinase (DLK, MAP3K12) with Activity in a Model of Alzheimer's Disease” (J Med Chem, 2017).

What was measured:
[1] = molecular target: cAMP-dependent protein kinase catalytic subunit PRKX (Homo sapiens) (UniProt P51817); assay: Inhibition of full length GST-tagged human PRKX expressed in Escherichia coli at 1 uM by FRET assay relative to control
[2] = molecular target: 5-hydroxytryptamine receptor 3A (Homo sapiens) (UniProt P46098); assay: Binding affinity to 5HT3 receptor (unknown origin) receptor at 10 uM relative to control
In short: (§1)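 Broad radioligand-binding and enzyme screening panel covering 42 targets (biogenic amine and neuropeptide receptors, ion channels, neurotransmitter transporters, acetylcholinesterase). Single test concentration of 10 μM. Results expressed as binding relative to control, with a hit defined as >50% of control.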

[3] = molecular target: Serine/threonine-protein kinase PLK2 (Homo sapiens) (UniProt Q9NYY3); assay: Inhibition of full length recombinant GST-tagged human PLK2 expressed in baculovirus expression system at 1 uM by FRET assay relative to control
[4] = molecular target: D(2) dopamine receptor (Homo sapiens) (UniProt P14416); assay: Binding affinity to recombinant human D2 short dopamine receptor at 10 uM relative to control; in short: as §1
[5] = molecular target: STE20-like serine/threonine-protein kinase (Homo sapiens) (UniProt Q9H2G2); assay: Inhibition of recombinant full length GST-tagged human SLK expressed in baculovirus expression system at 1 uM by FRET assay relative to control
In short: (§2)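 Single-concentration screen at 1 μM in Life Technologies SelectScreen, across a 220-kinase panel. Z′-LYTE format measures phosphorylation of a labeled peptide by FRET. Results are reported as percent inhibition.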

[6] = molecular target: Homeodomain-interacting protein kinase 4 (Homo sapiens) (UniProt Q8NE63); assay: Inhibition of recombinant full length GST-tagged human HIPK4 expressed in baculovirus expression system at 1 uM by FRET relative to control; in short: as §2
[7] = molecular target: NUAK family SNF1-like kinase 1 (Homo sapiens) (UniProt O60285); assay: Inhibition of recombinant full length His-tagged human ARK5 expressed in baculovirus expression system at 1 uM by FRET assay relative to control
[8] = molecular target: High affinity nerve growth factor receptor (Homo sapiens, UniProt P04629); assay: Inhibition of recombinant His-tagged human TrkA cytoplasmic domain (441 to 796 residues) expressed in baculovirus expression system by FRET assay
[9] = molecular target: Activin receptor type-1B (Homo sapiens) (UniProt P36896); assay: Inhibition of recombinant GST-tagged human ACVR1B catalytic domain (150 to 505 residues) expressed in baculovirus expression system at 1 uM by FRET assay relative to control
Sequence of Activin receptor type-1B (Homo sapiens) (P36896 whole entry, the tested form may be a part): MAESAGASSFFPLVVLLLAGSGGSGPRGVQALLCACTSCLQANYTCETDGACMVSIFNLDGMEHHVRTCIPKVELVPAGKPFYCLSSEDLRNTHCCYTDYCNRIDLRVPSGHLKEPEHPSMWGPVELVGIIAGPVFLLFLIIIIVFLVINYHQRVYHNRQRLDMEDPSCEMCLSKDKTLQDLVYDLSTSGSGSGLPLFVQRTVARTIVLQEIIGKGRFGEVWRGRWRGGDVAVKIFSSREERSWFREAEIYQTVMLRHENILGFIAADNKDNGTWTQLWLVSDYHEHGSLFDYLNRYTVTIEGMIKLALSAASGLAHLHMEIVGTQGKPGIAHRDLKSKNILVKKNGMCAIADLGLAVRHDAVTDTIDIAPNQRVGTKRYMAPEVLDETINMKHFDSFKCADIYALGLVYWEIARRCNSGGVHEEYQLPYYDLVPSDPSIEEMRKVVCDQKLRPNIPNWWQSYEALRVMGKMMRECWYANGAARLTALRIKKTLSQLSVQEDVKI

[10] = molecular target: TAK1/TAB1 (Homo sapiens) (UniProt Q15750+O43318); assay: Inhibition of recombinant full length His-tagged human TAK1-TAB1 (437 to 504 residues) expressed in baculovirus expression system at 1 uM by FRET assay relative to control
[11] = molecular target: Histamine H1 receptor (Homo sapiens) (UniProt P35367); assay: Binding affinity to recombinant human H1 receptor at 10 uM relative to control; in short: as §1
[12] = molecular target: Macrophage-stimulating protein receptor (Homo sapiens) (UniProt Q04912); assay: Inhibition of recombinant GST-tagged human Ron cytoplasmic domain ([…] to 1400 residues) expressed in baculovirus expression system at 1 uM by FRET assay relative to control
Sequence of Macrophage-stimulating protein receptor (Homo sapiens) (Q04912 25-304 limits assumed): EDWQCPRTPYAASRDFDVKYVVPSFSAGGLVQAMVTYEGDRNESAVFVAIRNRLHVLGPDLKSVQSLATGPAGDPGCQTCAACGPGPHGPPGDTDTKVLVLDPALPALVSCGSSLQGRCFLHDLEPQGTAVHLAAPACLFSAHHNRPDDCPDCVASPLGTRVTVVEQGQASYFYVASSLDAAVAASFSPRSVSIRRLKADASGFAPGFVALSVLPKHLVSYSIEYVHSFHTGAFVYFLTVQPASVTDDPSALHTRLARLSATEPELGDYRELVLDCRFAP
Sequence of Macrophage-stimulating protein receptor (Homo sapiens) (Q04912 310-1400 limits assumed): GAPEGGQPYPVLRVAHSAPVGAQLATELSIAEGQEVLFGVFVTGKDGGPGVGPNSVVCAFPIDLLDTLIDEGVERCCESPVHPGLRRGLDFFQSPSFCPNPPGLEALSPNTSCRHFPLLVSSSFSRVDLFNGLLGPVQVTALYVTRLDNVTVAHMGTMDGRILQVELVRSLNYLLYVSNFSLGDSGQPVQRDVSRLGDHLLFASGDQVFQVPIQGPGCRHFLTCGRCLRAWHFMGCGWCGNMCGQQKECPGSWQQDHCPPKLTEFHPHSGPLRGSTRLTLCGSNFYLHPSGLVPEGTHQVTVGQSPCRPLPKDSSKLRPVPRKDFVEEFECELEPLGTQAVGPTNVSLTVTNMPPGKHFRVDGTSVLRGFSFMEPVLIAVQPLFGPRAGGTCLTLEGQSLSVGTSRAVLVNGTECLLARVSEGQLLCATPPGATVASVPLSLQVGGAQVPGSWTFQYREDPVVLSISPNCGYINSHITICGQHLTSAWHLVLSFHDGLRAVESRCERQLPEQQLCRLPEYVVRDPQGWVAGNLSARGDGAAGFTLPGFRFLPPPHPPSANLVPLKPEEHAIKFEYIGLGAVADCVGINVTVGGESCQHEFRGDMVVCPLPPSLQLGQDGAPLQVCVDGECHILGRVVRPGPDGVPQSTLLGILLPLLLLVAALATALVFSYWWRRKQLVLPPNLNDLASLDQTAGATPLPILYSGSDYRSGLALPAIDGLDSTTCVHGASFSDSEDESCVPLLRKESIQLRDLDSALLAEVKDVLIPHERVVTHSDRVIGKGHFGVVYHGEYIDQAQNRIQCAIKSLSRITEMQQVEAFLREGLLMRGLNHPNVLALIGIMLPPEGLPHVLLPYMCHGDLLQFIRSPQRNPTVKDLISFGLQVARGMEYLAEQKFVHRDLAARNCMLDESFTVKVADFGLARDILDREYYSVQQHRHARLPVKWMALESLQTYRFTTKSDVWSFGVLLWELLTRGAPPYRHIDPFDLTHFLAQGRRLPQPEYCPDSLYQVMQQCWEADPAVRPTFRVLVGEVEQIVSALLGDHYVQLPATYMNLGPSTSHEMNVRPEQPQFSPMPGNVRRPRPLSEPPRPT
In short: (§3)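 Single-point screen at 1 μM compound in a 220-kinase panel run by Life Technologies (SelectScreen). Z′-LYTE format: phosphorylation of a labeled peptide substrate read by FRET. Values are reported as percent inhibition.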

[13] = molecular target: D(1A) dopamine receptor (Homo sapiens) (UniProt P21728); assay: Binding affinity to recombinant full length human D1 dopamine receptor at 10 uM relative to control; in short: as §1
[14] = molecular target: Aurora kinase A (Homo sapiens) (UniProt O14965); assay: Inhibition of recombinant full length His-tagged human Aurora A expressed in baculovirus expression system at 1 uM by FRET assay relative to control
Sequence of Aurora kinase A (Homo sapiens) (O14965 whole entry): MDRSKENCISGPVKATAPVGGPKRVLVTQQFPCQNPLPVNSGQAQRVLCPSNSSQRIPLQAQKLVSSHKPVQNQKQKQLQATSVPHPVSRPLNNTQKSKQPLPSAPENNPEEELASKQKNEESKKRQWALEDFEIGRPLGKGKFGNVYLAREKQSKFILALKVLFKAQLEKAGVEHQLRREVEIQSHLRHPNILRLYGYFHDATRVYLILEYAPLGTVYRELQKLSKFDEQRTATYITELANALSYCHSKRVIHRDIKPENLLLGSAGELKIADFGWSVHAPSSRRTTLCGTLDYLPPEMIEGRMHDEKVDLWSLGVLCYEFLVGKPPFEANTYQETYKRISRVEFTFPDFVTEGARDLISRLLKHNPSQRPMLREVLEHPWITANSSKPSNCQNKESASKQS

[15] = molecular target: Muscarinic acetylcholine receptor M1 (Homo sapiens) (UniProt P11229); assay: Binding affinity to recombinant human M1 acetylcholine receptor at 10 uM relative to control; in short: as §1
[16] = molecular target: Dual specificity protein kinase CLK2 (Homo sapiens) (UniProt P49760); assay: Inhibition of recombinant GST-tagged human CLK2 catalytic domain(137 to 498 residues)expressed in baculovirus expression system at 1 uM by FRET assay relative to control
[17] = molecular target: Sphingosine kinase 1 (Homo sapiens) (UniProt Q9NYA1); assay: Inhibition of recombinant full length GST-tagged human SPHK1 expressed in baculovirus expression system at 1 uM by FRET assay relative to control; in short: as §2
Sequence of Sphingosine kinase 1 (Homo sapiens) (Q9NYA1 whole entry, the tested form may be a part): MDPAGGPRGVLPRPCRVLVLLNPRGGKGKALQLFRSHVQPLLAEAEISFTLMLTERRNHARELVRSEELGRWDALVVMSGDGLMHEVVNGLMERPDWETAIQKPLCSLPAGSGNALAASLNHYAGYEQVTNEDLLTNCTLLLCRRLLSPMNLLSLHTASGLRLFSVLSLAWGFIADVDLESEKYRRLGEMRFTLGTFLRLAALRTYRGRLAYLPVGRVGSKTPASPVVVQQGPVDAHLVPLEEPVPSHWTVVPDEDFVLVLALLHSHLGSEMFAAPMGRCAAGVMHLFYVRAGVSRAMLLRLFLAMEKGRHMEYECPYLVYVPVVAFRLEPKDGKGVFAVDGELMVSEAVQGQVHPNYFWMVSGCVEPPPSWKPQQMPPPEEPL

[18] = molecular target: Vascular endothelial growth factor receptor 1 (Homo sapiens) (UniProt P17948); assay: Inhibition of recombinant GST-tagged human FLT1 cytoplasmic domain expressed in baculovirus expression system at 1 uM by FRET assay relative to control; in short: as §3
Sequence of Vascular endothelial growth factor receptor 1 (Homo sapiens) (P17948 whole entry, the tested form may be a part): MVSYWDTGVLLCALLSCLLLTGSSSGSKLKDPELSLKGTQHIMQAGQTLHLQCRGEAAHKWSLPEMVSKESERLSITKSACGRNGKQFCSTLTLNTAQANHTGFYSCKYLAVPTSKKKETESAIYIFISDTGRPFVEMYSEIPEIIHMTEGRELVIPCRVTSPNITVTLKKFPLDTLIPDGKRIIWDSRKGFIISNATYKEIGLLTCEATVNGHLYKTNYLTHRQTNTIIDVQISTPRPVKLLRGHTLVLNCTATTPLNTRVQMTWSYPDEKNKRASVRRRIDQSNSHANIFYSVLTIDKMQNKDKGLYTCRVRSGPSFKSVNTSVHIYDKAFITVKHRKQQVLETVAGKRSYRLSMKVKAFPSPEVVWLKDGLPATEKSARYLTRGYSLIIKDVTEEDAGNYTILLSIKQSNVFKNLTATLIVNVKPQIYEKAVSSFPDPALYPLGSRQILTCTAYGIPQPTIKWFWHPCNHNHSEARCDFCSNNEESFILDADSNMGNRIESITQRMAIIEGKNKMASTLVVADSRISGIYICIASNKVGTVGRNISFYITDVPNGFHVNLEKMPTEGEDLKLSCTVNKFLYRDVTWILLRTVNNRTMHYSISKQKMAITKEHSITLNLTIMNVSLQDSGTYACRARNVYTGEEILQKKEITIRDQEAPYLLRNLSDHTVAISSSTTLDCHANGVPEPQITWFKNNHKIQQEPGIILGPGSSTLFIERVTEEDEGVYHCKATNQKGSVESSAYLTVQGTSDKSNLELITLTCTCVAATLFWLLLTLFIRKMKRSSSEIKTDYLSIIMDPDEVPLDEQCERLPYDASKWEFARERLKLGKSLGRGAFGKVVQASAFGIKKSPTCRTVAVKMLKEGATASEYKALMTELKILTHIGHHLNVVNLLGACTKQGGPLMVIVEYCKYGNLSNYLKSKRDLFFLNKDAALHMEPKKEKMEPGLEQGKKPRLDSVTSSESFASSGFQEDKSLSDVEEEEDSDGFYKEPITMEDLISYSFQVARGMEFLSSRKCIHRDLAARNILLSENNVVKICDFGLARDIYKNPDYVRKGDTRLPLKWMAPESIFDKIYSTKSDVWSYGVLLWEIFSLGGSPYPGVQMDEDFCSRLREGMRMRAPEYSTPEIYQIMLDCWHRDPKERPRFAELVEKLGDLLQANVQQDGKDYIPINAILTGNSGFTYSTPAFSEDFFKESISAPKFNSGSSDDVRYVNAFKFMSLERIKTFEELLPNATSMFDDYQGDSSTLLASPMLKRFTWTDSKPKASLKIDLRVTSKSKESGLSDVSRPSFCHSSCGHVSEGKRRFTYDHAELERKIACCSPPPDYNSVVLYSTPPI

[19] = molecular target: Tyrosine-protein kinase JAK2 (Homo sapiens) (UniProt O60674); assay: Inhibition of recombinant GST-tagged human JAK2 catalytic domain (809 to 1153 residues) expressed in baculovirus expression system at 1 uM by FRET relative to control; in short: as §3
[20] = molecular target: Mitogen-activated protein kinase kinase kinase 8 (Homo sapiens) (UniProt P41279); assay: Inhibition of recombinant GST-tagged human Cot catalytic domain (30 to 397 residues) expressed in baculovirus expression system at 1 uM by FRET assay relative to control
[21] = molecular target: 5-hydroxytryptamine receptor 4 (Homo sapiens) (UniProt Q13639); assay: Binding affinity to 5HT4e receptor (unknown origin) receptor at 10 uM relative to control; in short: as §1
Sequence of 5-hydroxytryptamine receptor 4 (Homo sapiens) (Q13639 whole entry): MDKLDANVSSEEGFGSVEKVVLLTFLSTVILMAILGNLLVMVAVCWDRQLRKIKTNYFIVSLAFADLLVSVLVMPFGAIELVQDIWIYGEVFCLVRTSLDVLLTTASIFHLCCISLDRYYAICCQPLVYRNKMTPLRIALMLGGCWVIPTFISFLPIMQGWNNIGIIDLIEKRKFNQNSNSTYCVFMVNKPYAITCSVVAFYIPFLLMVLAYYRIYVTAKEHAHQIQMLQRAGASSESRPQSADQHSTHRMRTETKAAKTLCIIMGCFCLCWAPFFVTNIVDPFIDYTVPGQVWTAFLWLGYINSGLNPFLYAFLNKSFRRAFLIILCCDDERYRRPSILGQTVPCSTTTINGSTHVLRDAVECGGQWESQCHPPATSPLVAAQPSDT

[22] = molecular target: Serine/threonine-protein kinase Chk2 (Homo sapiens) (UniProt O96017); assay: Inhibition of recombinant full length His-tagged human CHK2 expressed in baculovirus expression system at 1 uM by FRET assay relative to control
[23] = molecular target: Mitogen-activated protein kinase 13 (Homo sapiens) (UniProt O15264); assay: Inhibition of recombinant full length His-tagged human p38delta expressed in baculovirus expression system at 1 uM by FRET assay relative to control

Sequence of cAMP-dependent protein kinase catalytic subunit PRKX (Homo sapiens) (P51817 whole entry): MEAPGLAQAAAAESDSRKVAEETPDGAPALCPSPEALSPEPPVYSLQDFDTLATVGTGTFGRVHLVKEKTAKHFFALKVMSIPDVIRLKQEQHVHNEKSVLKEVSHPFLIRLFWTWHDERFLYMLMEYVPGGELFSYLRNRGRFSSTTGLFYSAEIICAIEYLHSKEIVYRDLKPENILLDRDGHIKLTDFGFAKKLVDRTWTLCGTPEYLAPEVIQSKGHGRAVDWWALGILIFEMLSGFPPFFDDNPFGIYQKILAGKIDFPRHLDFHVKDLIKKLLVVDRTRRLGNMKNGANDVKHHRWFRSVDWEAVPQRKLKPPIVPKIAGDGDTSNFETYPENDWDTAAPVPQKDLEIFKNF

In the case of `Nc1ncc(-c2cc([C@H]3[C@@H]4CN(C5COC5)C[C@@H]43)n(CC3CC3)n2)cc1C(F)(F)F`, the inhibition [1] is reported as -7.2%, the Activity [2] is reported as > 50% and the inhibition [3] is reported as 2.7%. For the same compound, the Activity [4] was > 50%, the inhibition [5] was 4.8% and the inhibition [6] was 6.8%. The inhibition [7] was 29.1%, the IC50 [8] was 383 nM and the inhibition [9] was 2.9%. For the same compound, the inhibition [10] was 42.1%, the Activity [11] was > 50% and the inhibition [12] was 0.6%. The Activity [13] was > 50%, the inhibition [14] was 27.2% and the Activity [15] was > 50%. It also gave an inhibition [16] of 0.3%, an inhibition [17] of -3.3% and an inhibition [18] of -0.6%. For the same compound, the inhibition [19] was 20.4%, the inhibition [20] was 3.4% and the Activity [21] was > 50%. The inhibition [22] was 16.3% and the inhibition [23] was 3.8%.
In the case of `CC(C)n1nc(-c2cnc(N)c(OC(F)(F)F)c2)cc1[C@H]1[C@@H]2CN(C3COC3)C[C@@H]21`, the inhibition [1] is reported as -2.9%, the Activity [2] is reported as > 50% and the inhibition [3] is reported as 17.3%. For the same compound, the Activity [4] was > 50%, the inhibition [5] was 4.9% and the inhibition [6] was 40.7%. The inhibition [7] was 30.1%, the IC50 [8] was 1550 nM and the inhibition [9] was -6.8%. For the same compound, the inhibition [10] was 35.6%, the Activity [11] was > 50% and the inhibition [12] was 5.9%. For the same compound, the Activity [13] was > 50%, the inhibition [14] was 16.2% and the Activity [15] was > 50%. The inhibition [16] was 17.6%, the inhibition [17] was -0.2% and the inhibition [18] was 4.8%. The inhibition [19] was 4.6%, the inhibition [20] was 14.3% and the Activity [21] was > 50%. It also gave an inhibition [22] of 12.8% and an inhibition [23] of 10.5%.
